In ChEMBL document CHEMBL1131568, “Intensely potent doxorubicin analogues: structure-activity relationship” (J Med Chem, 1998):

Assays:
[1] = Compound was tested for the drug concentration that inhibited cell growth by 50% compared to un treated control cultures of CA 755 cells(murine carcinoma 755 cells); assay type: functional, Mus musculus
Summary of the method: (§1)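 Exponentially growing cells, seeded at 1.5×10^4 cells/mL in McCoy's 5A with 10% FCS, exposed to drug over 2×10^-5 to 2×10^-12 M for 6 days at 37 °C. Cells fixed in 10% formaldehyde, stained with 0.1% crystal violet, and counted by inverted phase-contrast microscopy. IC50 taken from dose-response curves of surviving fraction versus untreated controls; mean of duplicates.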

[2] = species: Mus musculus; experiment: Compound was tested for the drug concentration that inhibited cell growth by 50% compared to un treated control cultures of Panc 02 cells; assay type: functional, cell-based; conditions: Panc02; summary of the method: as §1
[3] = system: CHO; experiment: Compound was tested for the drug concentration that inhibited cell growth by 50% compared to un treated control cultures of CHO /DOX cell line; assay type: functional, cell-based; conditions: Cricetulus griseus; summary of the method: as §1
[4] = system: CHO; experiment: Drug concentration that inhibit cell growth by 50% compared to un treated control cultures of CHO cells (for 6 days at 37 degree Centigrade); assay type: functional, cell-based; conditions: Cricetulus griseus, 144 h; summary of the method: as §1
[5] = Compound was tested for the drug concentration that inhibited cell growth by 50% compared to untreated control cultures of CA 755 cells(murine carcinoma 755 cells); assay type: functional; conditions: Mus musculus; summary of the method: as §1
[6] = species: Mus musculus; experiment: Compound was tested for the drug concentration that inhibited cell growth by 50% compared to untreated control cultures of Panc 02 cells; assay type: functional, cell-based; conditions: Panc02; summary of the method: as §1

Structure (SMILES) | IC50 [1] | IC50 [2] | IC50 [3] | IC50 [4] | IC50 [5] | IC50 [6]
COc1cccc2c1C(=O)c1c(O)c3c(c(O)c1C2=O)CC(O)(C(=O)CO)CC3OC1CC(N(C)CCCCC(OC(C)=O)OC(C)=O)C(O)C(C)O1 (stereo not given) | 130 nM | 140 nM | 185 nM | 65 nM | – | –
COc1cccc2c1C(=O)c1c(O)c3c(c(O)c1C2=O)C[C@@](O)(C(=O)CO)C[C@@H]3O[C@H]1C[C@H](N)[C@H](O)[C@H](C)O1 [DOXORUBICIN] | – | – | – | – | 14 nM | 65 nM
COc1cccc2c1C(=O)c1c(O)c3c(c(O)c1C2=O)CC(O)(C(=O)CO)CC3OC1CC(NCCCCCC(OC(C)=O)OC(C)=O)C(O)C(C)O1 (stereo not given) | 3.1 nM | 14 nM | 13 nM | 26 nM | – | –
COc1cccc2c1C(=O)c1c(O)c3c(c(O)c1C2=O)CC(O)(C(=O)CO)CC3OC1CC(NCCCCCCCC(OC(C)=O)OC(C)=O)C(O)C(C)O1 (stereo not given) | 14 nM | 110 nM | 170 nM | 250 nM | – | –
CCCCCNC1CC(OC2CC(O)(C(=O)CO)Cc3c(O)c4c(c(O)c32)C(=O)c2c(OC)cccc2C4=O)OC(C)C1O (stereo not given) | 33 nM | 100 nM | – | – | – | –
COc1cccc2c1C(=O)c1c(O)c3c(c(O)c1C2=O)CC(O)(C(=O)CO)CC3OC1CC(NCCCC(=O)O)C(O)C(C)O1 (stereo not given) | 150 nM | 240 nM | 950 nM | 203 nM | – | –
COc1cccc2c1C(=O)c1c(O)c3c(c(O)c1C2=O)CC(O)(C(=O)CO)CC3OC1CC(NCCCOCCC(OC(C)=O)OC(C)=O)C(O)C(C)O1 (stereo not given) | 90 nM | 80 nM | 210 nM | 100 nM | – | –
COc1cccc2c1C(=O)c1c(O)c3c(c(O)c1C2=O)CC(O)(C(=O)CO)CC3OC1CC(NCCCCCOC(C)=O)C(O)C(C)O1 (stereo not given) | 140 nM | 67 nM | 350 nM | 83 nM | – | –
COc1cccc2c1C(=O)c1c(O)c3c(c(O)c1C2=O)CC(O)(C(=O)CO)CC3OC1CC(NCCC(C)(C)C(OC(C)=O)OC(C)=O)C(O)C(C)O1 (stereo not given) | 90 nM | 95 nM | 290 nM | 120 nM | – | –
COc1cccc2c1C(=O)c1c(O)c3c(c(O)c1C2=O)CC(O)(C(=O)CO)CC3OC1CC(NCCOCCC(OC(C)=O)OC(C)=O)C(O)C(C)O1 (stereo not given) | – | 60 nM | 96 nM | 55 nM | – | –
